High-throughput results deposited in PubChem BioAssay by The Scripps Research Institute Molecular Screening Center.
CHRM5 antagonist = blocks acetylcholine activation of human M5 receptor; P08912; inhibition, % at 3 µM; AID 624040; hit rate 0.59% among 360,000; CHO-hM5 cells, Fluo-8 calcium fluorescence, ACh EC80;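 active = inhibition above a per-plate cutoff, the mean of that plate's test compounds plus 3 SD, cut at about 27% in these data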;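 note: 0% = acetylcholine EC80 with DMSO and 100% = DMSO without agonist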
M1 antag = human CHRM1 antagonism | CHO-K1 hM1, Fluo-8 calcium fluorescence, ACh EC80 antagonist | inhibition, % at 3 µM | hit rate 1.3% among 360,000 | AID 588852;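 active = percent inhibition above its own plate's cutoff, namely the mean of that plate's compound wells plus 3 SD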;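 note: peak over basal fluorescence ratio during 140 s after agonist addition; 0% = ACh EC80 plus DMSO and 100% = DMSO alone without agonist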
Target sequence (P11229 whole entry, looked up): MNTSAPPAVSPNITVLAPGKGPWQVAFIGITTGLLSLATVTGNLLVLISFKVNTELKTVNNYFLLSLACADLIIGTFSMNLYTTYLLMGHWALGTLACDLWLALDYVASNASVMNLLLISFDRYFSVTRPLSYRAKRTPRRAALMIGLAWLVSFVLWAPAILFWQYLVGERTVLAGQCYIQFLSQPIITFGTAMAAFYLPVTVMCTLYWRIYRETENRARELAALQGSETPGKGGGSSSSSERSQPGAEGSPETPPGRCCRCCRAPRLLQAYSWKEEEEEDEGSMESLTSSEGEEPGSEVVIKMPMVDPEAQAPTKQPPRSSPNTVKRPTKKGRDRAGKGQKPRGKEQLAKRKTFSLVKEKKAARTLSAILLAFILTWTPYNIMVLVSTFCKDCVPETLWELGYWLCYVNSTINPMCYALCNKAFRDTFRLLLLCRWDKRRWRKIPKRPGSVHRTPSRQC
M5 ag = agonists of human muscarinic M5 receptor (CHRM5). CHO-K1 hM5 cells, Fluo-8 calcium fluorescence; 0% DMSO wells, 100% maximal acetylcholine response. activation, % at 3 µM. hit rate 0.19% among 360,000. AID 624037;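 active = activation above the run's mean over test compounds plus 3 SD, cut at about 23% in these data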;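 note: signal is peak over basal fluorescence ratio across the kinetic read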
CHRM5 PAM = positive allosteric modulators of human muscarinic M5 receptor. P08912. CHO-K1 hM5, Fluo-8 calcium, ACh EC20 PAM; 0% = ACh EC20, 100% = ACh EC100. activation, % at 3 µM. hit rate 0.3% among 360,000;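 active = activation above the run cutoff, the mean activation of all test compounds plus 3 SD, cut at about 18% in these data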
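System – CHO-K1 hM5 cells · Compound – 3 µM, single dose · Incubation – compound preincubation 140 s before EC20 acetylcholine addition · Technique – Fluo-8 calcium fluorescence · Measure – Max/basal fluorescence ratio as % of EC20–EC100 ACh window · Benchmarks – low control EC20 acetylcholine (0%), high control EC100 acetylcholine (100%) · Replication – singlicate, one well per test compound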
M1 PAM = human CHRM1 positive allosteric modulation | P11229 | CHO-K1 hM1, Fluo-8 calcium fluorescence, ACh EC20; 0% = ACh EC20, 100% = maximal ACh | activation, % at 3 µM | hit rate 0.088% among 360,000; in the data active = activation above about 19%, passing the limit was not always enough
CHRM1 agonist = activates human CHRM1 receptor | P11229 | CHO-K1 hM1, Fluo-8 calcium fluorescence, agonist mode; 0% DMSO, 100% acetylcholine EC100 | activation, % at 3 µM | hit rate 0.33% among 360,000 | AID 588814;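 active = activation above the run's mean compound activation plus 3 SD, cut at about 16% in these data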;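 note: peak over basal fluorescence ratio within a 140 s kinetic read after compound addition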
Starred values were filed as active, the others as inactive. Sampled rows, rich in hits. Any-hit rate of the full collection: about 2%.

SMILES | CHRM5 antagonist | M1 antag | M5 ag | CHRM5 PAM | M1 PAM | CHRM1 agonist
COC(=O)[C@@]1(Cc2ccccc2)[C@H]2C(=O)N(C)C(=O)[C@H]2[C@H]2CN=C(SCC(=O)c3ccccc3)N21 | 2 | 102* | 0 | -1 | -32 | -11
CSc1ncnc2c1ncn2CCCNCc1cccc2ccccc12 | 1 | -4 | -2 | 0 | -4 | -9
CCCCC1(Cc2ccc([N+](=O)[O-])cc2)C(=O)N(c2ccccc2)N(c2ccccc2)C1=O | 16 | 36* | -6 | -23 | -9 | -2
CC1CCN(CCCCOc2cccc(Br)c2)CC1 | 14 | 83* | -7 | -19 | -27 | -12
Cc1noc(C)c1NC(=O)N(C)C[C@H]1OCCCC[C@@H](C)Oc2ccc(NC(=O)c3ccccc3)cc2C(=O)N([C@H](C)CO)C[C@@H]1C | -10 | 6 | 1 | 1 | -14 | 17*
CCN1CCN(c2ccc(N3CCN(S(=O)(=O)c4cccc([N+](=O)[O-])c4)CC3)nn2)CC1 | -5 | 34* | -3 | -2 | -23 | -10
Cc1ccc(NC(=O)Cn2nnc(C(=O)NCc3ccc4c(c3)OCO4)c2N)cc1 | -18 | -15 | 1 | 18* | 20 | 4
COc1cccc(NC(=O)CN2CCN(c3ccc(F)cc3)CC2)c1 | -5 | -11 | -6 | 1 | 6 | -5
CC(=O)c1ccc(NC(=S)Nc2ccc(Br)c(Cl)c2)cc1 | 13 | 13 | 3 | -3 | -1 | 0
CCN1CCN(C(=O)N(c2ccccc2)c2ccccc2)CC1 | 7 | 42* | -9 | -15 | -21 | -9
O[C@H]1CN(CC2CCCCC2)[C@@H](c2ccccc2)C[C@@H]1n1cc(C2CC2)nn1 | -10 | -19 | 0 | 5 | 12 | -5
Cc1ccccc1N(CC(=O)N1CCN(Cc2ccccc2)CC1)S(C)(=O)=O | 3 | -11 | 1 | 2 | 9 | -5
C[C@@H]1CN([C@H](C)CO)C(=O)CCCn2cc(nn2)CO[C@H]1CN(C)C(=O)Nc1ccc2c(c1)OCO2 | 0 | -8 | -3 | -4 | -1 | -10
COC(C[C@@H](O)[C@H](C)[C@@H](O)COCc1ccccc1)OC | 5 | 51* | -3 | -14 | -32 | -9
Cc1nccn1CC(O)Cn1c2ccccc2c2ccccc21 (stereo not given) | 13 | 36* | -7 | -23 | -21 | -5
O=C(Nc1cc(Sc2ccccn2)cc([N+](=O)[O-])c1)c1ccc([N+](=O)[O-])cc1 | -7 | 24* | -1 | -4 | -16 | 2
COc1ccc(CN(C)C(=O)C(Cc2ccccc2)NC(=O)c2ccccc2)cc1F (stereo not given) | 19 | 42* | 4 | -25 | -17 | -2
COc1ccc(CN(CCc2ccccc2)Cc2ccccc2)cc1OC | -4 | -14 | -2 | -1 | 16 | 0
Cc1onc(-c2ccccc2)c1C(=O)OCC(=O)c1ccc(F)cc1 | 6 | -12 | -3 | -7 | -2 | -7
O=C(c1ccc2c(c1)OCO2)C1CCCN(Cc2ccc(OC(F)F)cc2)C1 (stereo not given) | 6 | 91* | -6 | -14 | -24 | 0
CCOC(=O)Cn1c(=O)oc2cc(S(=O)(=O)NC3CCCc4ccccc43)ccc21 (stereo not given) | 1 | 1 | 3 | -10 | -2 | 1
CCCNC(=O)C1CCN(S(=O)(=O)c2c(C)noc2/C=C\c2ccc(OC)cc2)CC1 | 3 | -10 | 1 | -5 | 8 | -2
CCCc1cc(=O)[nH]c(SCC(=O)N(C)CC(=O)Nc2ccc(F)cc2)n1 | 4 | -3 | -1 | 0 | 8 | -4
O=c1c2cc(Br)ccc2nc(-c2cccc(C(F)(F)F)c2)n1O | 7 | -5 | -1 | 1 | 0 | 25*
COc1ccccc1N1CCN(C2CCCN(C(=O)c3oc(C)cc3C)C2)CC1 (stereo not given) | 57* | -1 | -8 | -14 | 5 | -6
CC1=NNC(=O)C1CCC(=O)N/N=C/c1c(Cl)cccc1Cl (stereo not given) | 2 | -6 | -2 | -7 | 11 | -7
C[C@H]1CN([C@@H](C)CO)C(=O)CCCn2cc(nn2)CO[C@@H]1CN(C)S(=O)(=O)c1ccc(Oc2ccccc2)nc1 | -4 | -10 | -1 | -2 | 2 | -4
